# Measured values taken from ChEMBL document CHEMBL4834420, “Projected Dose Optimization of Amino- and Hydroxypyrrolidine Purine PI3Kδ Immunomodulators” (J Med Chem, 2021).
# Calls of active or inactive are those of the source. The calls are words filed in the database; no cut-off is given here.
# What was measured:
# [1] = Half-life in Wistar Han rat; assay type: ADME; conditions: in vivo
# [2] = Half-life in Beagle dog; assay type: ADME, Canis lupus familiaris; conditions: in vivo
# [3] = biological target: T1, Cytochrome P450 1A2 (Homo sapiens, UniProt P05177); experiment: Inhibition of CYP1A2 (unknown origin); assay type: ADME
# T1 sequence (P05177 whole entry): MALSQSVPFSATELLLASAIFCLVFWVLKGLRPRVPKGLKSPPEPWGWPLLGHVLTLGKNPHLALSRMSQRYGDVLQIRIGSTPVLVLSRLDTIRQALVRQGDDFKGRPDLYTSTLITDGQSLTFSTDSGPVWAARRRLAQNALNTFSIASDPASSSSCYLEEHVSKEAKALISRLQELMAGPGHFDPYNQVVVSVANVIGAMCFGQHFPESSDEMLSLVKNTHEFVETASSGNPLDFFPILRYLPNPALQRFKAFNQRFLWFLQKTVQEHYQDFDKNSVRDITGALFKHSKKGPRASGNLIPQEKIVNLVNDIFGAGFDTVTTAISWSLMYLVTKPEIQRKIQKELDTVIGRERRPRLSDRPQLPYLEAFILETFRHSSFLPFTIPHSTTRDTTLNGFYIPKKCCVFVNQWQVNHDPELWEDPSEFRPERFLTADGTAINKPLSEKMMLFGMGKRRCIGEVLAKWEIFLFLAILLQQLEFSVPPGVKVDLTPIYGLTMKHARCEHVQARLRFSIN
# [4] = Volume of distribution in Wistar Han rat; assay type: ADME; conditions: in vivo
# [5] = tested on: Rattus norvegicus; experiment: Immunomodulatory activity in ovalbumin induced Brown Norway rat allergic rhinitis model assessed as reduction in BAL count at 10 mg/kg, po administered for 2 days and treated with ovalbumin after 1 hr post second dose; assay type: functional; parameters: scale not given: the % may be the effect or the level left; conditions: time 2 day
# Procedure, shortened: (§1)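 Brown Norway rats were presensitized with ovalbumin, 0.020 mg ip daily for 14 days. They then received compound orally for 2 days (0.3–30 mg/kg range studied). Ovalbumin challenge came 1 h after the second dose. Eosinophil cell count in bronchoalveolar lavage was assessed 48 h later.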
# [6] = biological target: Voltage-dependent L-type calcium channel subunit alpha-1C (Homo sapiens, UniProt Q13936); experiment: Inhibition of Cav1.2 (unknown origin)
# Sequence of Voltage-dependent L-type calcium channel subunit alpha-1C (Q13936 whole entry): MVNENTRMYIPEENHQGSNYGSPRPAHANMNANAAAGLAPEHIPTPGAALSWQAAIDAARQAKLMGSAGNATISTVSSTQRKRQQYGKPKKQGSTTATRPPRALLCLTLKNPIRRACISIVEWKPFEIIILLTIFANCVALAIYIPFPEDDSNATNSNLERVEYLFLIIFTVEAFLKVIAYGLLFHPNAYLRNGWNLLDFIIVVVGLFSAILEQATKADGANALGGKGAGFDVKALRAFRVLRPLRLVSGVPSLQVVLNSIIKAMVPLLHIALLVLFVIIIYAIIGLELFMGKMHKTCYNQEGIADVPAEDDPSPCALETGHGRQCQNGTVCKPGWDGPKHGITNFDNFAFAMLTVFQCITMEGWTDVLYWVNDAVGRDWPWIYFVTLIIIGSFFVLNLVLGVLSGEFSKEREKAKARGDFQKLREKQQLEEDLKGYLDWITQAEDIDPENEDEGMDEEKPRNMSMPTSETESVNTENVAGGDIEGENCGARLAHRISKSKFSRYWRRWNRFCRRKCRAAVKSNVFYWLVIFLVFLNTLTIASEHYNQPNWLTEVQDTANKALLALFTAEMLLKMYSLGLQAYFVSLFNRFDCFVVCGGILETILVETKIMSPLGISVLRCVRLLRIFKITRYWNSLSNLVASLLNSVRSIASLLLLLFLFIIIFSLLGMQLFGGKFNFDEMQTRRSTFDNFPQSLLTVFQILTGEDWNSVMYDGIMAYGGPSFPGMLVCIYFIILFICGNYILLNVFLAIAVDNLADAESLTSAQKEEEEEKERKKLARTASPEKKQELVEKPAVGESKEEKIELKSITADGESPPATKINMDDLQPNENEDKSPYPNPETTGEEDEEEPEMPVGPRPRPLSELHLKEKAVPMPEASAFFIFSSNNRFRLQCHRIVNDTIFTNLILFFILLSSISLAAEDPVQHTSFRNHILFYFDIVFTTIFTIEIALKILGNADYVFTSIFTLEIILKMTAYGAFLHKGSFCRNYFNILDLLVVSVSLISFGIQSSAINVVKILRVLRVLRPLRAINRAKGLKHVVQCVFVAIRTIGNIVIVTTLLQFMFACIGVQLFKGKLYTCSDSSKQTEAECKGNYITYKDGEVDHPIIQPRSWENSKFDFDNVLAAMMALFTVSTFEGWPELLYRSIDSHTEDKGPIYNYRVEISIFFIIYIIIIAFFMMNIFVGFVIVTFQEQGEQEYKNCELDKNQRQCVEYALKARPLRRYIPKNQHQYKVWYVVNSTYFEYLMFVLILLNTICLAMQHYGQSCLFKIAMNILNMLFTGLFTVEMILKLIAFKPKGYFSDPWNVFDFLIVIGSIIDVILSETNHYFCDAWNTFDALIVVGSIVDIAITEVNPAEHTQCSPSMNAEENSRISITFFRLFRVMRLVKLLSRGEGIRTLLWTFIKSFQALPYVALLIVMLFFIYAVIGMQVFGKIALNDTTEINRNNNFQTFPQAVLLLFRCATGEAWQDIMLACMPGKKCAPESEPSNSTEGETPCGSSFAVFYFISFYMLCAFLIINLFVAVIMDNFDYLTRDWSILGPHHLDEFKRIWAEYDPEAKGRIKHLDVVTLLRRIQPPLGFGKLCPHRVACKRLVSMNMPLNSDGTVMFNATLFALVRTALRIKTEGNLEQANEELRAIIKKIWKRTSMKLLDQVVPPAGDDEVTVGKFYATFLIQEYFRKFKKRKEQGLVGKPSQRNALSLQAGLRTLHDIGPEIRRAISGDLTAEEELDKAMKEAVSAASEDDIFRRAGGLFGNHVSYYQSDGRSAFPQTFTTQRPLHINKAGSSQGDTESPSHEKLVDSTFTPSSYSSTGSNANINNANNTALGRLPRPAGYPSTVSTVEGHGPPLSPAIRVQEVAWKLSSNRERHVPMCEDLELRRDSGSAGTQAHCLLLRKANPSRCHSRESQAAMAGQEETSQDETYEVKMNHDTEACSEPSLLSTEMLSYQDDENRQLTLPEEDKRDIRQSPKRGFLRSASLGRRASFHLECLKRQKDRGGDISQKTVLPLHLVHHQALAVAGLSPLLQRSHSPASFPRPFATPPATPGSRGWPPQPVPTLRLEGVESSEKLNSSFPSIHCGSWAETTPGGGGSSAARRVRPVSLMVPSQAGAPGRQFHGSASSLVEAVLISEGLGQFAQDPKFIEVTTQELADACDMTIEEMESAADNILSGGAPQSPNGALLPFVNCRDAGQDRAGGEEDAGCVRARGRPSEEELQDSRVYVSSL
# [7] = Plasma clearance in Wistar Han rat at 0.5 mg/kg, iv or 1 mg/kg, po; assay type: ADME, organism-based
# [8] = Plasma clearance in C57BL/6 mouse at 1 mg/kg, iv or 3 mg/kg, po; assay type: ADME, organism-based
# [9] = Solubility of compound in stimulated intestinal fluid; assay type: physicochemical; conditions: simulated intestinal fluid
# [10] = biological target: T2, Solute carrier organic anion transporter family member 1B1 (Homo sapiens, UniProt Q9Y6L6); experiment: Inhibition of OATP1B1 (unknown origin)
# T2 sequence (Q9Y6L6 whole entry): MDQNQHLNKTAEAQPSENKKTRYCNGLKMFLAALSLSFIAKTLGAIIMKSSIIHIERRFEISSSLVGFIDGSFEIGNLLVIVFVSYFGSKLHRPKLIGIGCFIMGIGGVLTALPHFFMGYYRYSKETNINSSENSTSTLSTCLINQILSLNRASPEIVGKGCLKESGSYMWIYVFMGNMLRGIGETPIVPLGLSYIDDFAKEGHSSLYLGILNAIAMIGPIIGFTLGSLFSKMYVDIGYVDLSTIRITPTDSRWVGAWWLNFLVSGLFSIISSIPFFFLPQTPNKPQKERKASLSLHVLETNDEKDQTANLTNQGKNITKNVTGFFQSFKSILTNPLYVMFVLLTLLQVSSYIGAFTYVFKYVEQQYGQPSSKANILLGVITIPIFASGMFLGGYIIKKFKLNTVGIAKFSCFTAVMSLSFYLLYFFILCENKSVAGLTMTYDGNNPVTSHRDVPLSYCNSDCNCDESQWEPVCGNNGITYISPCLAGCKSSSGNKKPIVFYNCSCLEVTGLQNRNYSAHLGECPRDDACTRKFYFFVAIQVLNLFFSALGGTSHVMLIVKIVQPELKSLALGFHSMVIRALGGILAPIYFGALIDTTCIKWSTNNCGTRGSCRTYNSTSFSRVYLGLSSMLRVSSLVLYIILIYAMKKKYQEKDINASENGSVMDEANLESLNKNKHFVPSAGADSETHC
# [11] = Unbound volume of distribution in Wistar Han rat; assay type: ADME; conditions: in vivo
# [12] = Oral bioavailability in Beagle dog; assay type: ADME, organism-based, Canis lupus familiaris; conditions: in vivo
# [13] = Unbound volume of distribution in C57BL/6 mouse; assay type: ADME; conditions: in vivo
# [14] = Oral bioavailability in C57BL/6 mouse; assay type: ADME, organism-based; conditions: in vivo
# [15] = biological target: Voltage-gated inwardly rectifying potassium channel KCNH2 (Homo sapiens, UniProt Q12809); experiment: Inhibition of hERG (unknown origin)
# [16] = tested on: Rattus norvegicus; experiment: Immunomodulatory activity in ovalbumin induced Brown Norway rat allergic rhinitis model assessed as reduction in BAL count at 30 mg/kg, po administered for 2 days and treated with ovalbumin after 1 hr post second dose; assay type: functional, organism-based; conditions: time 2.0 day; procedure, shortened: as §1
# [17] = biological target: Sodium channel protein type 5 subunit alpha (Homo sapiens, UniProt Q14524); experiment: Inhibition of Nav1.5 (unknown origin)
# Sequence of Sodium channel protein type 5 subunit alpha (Q14524 whole entry): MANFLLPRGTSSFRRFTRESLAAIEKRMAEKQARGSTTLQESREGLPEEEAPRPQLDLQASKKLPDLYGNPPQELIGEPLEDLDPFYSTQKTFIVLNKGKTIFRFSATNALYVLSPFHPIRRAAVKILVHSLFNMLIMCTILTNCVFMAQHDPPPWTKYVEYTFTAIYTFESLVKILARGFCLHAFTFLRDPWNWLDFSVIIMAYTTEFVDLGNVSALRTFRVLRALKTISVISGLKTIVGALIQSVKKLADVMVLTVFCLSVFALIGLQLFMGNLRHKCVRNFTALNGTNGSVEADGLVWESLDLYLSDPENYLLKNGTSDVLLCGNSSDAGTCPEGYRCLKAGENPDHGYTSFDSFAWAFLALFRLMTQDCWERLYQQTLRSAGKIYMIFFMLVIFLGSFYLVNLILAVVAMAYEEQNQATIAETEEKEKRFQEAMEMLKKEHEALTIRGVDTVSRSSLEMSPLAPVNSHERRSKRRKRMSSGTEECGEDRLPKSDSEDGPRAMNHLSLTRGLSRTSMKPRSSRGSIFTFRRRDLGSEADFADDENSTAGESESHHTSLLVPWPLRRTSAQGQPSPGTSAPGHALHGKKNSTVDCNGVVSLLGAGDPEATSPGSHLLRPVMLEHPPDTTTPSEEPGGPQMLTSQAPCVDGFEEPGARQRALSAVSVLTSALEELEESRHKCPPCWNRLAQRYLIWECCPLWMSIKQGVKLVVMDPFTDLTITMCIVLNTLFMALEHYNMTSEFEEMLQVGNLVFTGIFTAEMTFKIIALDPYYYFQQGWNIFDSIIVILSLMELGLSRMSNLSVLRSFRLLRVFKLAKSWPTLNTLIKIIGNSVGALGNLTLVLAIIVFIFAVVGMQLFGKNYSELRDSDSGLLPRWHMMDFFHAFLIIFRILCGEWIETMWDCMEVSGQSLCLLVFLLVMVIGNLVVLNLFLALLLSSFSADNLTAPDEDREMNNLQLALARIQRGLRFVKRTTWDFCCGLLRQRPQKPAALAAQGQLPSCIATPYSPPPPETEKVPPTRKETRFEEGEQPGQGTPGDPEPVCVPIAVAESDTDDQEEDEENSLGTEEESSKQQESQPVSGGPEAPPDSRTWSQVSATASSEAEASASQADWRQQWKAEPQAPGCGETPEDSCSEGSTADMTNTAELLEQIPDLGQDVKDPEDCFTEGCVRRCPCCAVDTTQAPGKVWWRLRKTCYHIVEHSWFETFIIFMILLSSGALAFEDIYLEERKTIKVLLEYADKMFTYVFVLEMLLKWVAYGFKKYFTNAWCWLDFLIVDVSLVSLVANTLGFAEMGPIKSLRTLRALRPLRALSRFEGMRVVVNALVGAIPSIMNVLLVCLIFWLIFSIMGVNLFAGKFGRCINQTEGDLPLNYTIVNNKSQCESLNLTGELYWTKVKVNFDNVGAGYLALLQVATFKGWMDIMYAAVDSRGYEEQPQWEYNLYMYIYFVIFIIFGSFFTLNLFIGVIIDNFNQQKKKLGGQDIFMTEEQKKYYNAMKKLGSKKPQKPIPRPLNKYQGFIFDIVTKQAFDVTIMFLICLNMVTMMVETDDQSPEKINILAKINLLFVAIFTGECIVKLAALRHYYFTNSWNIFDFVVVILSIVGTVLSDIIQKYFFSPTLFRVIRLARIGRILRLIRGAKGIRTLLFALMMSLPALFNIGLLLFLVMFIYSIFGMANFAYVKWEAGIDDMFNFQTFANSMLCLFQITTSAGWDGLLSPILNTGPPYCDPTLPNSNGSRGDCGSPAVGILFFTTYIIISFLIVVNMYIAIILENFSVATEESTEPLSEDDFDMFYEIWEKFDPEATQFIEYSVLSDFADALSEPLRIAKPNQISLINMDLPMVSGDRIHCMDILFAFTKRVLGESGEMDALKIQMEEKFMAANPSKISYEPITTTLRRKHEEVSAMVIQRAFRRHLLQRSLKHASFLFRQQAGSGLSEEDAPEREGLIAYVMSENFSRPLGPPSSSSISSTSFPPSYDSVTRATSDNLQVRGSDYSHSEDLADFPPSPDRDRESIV
# [18] = Intrinsic clearance in Beagle dog at 0.25 mg/kg, iv or 0.5 mg/kg, po; assay type: ADME, organism-based, Canis lupus familiaris; conditions: in vivo
# [19] = tested on: BCRP; experiment: Efflux ratio of apparent permeability from basolateral to apical side over apical to basolateral side in MDCK2 cells expressing BCRP; assay type: ADME, cell-based, Canis lupus familiaris, MDCK-II; conditions: dog
# [20] = Unbound Trough plasma concentration Brown Norway rat at 10 mg/kg, po; assay type: ADME, organism-based; conditions: in vivo
# [21] = Apparent permeability in pig LLC-PK1 cells; assay type: ADME, cell-based, Sus scrofa
# [22] = tested on: P-gp (MDR1); experiment: Efflux ratio of apparent permeability from basolateral to apical side over apical to basolateral side in dog MDCK2 cells expressing MDR1 PGP; assay type: ADME, cell-based, Canis lupus familiaris, MDCKII-MDR1; conditions: MDCK-MDR1
# [23] = Unbound volume of distribution in Beagle dog; assay type: ADME, Canis lupus familiaris; conditions: in vivo
# [24] = Dissociation constant, pKa of compound; assay type: physicochemical
# [25] = Unbound trough plasma concentration C57BL/6 mouse at 100 mg/kg; assay type: ADME, organism-based; conditions: in vivo
# Procedure, shortened: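 C57BL/6-Foxp3-GFP reporter mice were dosed at 30 and 100 mg/kg/day for up to 7 days, with exposure determined at 100 mg/kg. The unbound Cmax and trough values were derived from total plasma levels. Treg readout was bioluminescence imaging 10 min after 3 mg luciferin ip, reported as radiance in photons/s/cm²/steradian.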
# [26] = Inhibition of dog PI3Kdelta; parameters: species or system Canis lupus familiaris
# [27] = biological target: Cytochrome P450 2C19 (Homo sapiens, UniProt P33261); experiment: Inhibition of CYP2C19 (unknown origin); assay type: ADME
# Sequence of Cytochrome P450 2C19 (P33261 whole entry): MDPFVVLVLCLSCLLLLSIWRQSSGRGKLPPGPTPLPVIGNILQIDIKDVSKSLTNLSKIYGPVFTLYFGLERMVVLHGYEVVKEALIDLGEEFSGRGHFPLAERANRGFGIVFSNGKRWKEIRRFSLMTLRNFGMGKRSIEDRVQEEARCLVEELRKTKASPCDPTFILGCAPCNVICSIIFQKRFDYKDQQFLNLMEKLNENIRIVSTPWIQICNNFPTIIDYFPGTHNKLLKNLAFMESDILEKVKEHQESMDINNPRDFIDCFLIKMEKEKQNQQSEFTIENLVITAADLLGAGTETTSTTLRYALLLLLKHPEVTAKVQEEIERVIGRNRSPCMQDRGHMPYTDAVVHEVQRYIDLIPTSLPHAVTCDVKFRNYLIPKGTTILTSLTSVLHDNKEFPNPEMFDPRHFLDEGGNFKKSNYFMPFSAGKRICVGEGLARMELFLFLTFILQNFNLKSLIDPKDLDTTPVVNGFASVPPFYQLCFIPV
structure (smiles),measurement,setting,value
CCn1c(-c2cnc(C)nc2)nc2c(N[C@H]3CCN(C(=O)C4CC4)C3)ncnc21,half-life,[1],2.7 h
same,half-life,[2],4.3 h
same,IC50,[3],> 50 µM
same,Vd,[4],1 L/kg
same,Activity,[5],50%
same,IC50,[6],> 50 µM
same,clearance,[7],8.1 mL/min/kg
same,clearance,[8],45 mL/min/kg
same,solubility,[9],14 mg/mL
same,inhibition (INH),[10],Not Active
same,Vdu,[11],6.3 L/kg
same,bioavailability,[12],95%
same,Vdu,[13],0.4 L/kg
same,bioavailability,[14],77%
same,IC50,[15],> 50 µM
same,Activity,[16],Active
same,IC50,[17],> 50 µM
same,CL,[18],6.2 mL/min/kg
same,efflux ratio,[19],5
same,fCmin,[20],8 nM
same,Papp,[21],22 ×10⁻⁶ cm/s
same,efflux ratio,[22],16
same,Vdu,[23],1.8 L/kg
same,pKa,[24],3.06
same,fCmin,[25],52 nM
same,IC50,[26],0.0025 µM
same,IC50,[27],> 50 µM
